Assay results: ChEMBL document CHEMBL3098130, “Discovery of Novel Putative Inhibitors of UDP-GlcNAc 2-Epimerase as Potent Antibacterial Agents” (ACS Med Chem Lett, 2013)

Tests used:
Mus musculus [1] = test: AUC in CD1 mouse at 50 mg/kg, ip; assay type: ADME, organism-based, Plasma; set-up: dose 50 mg/kg, route intraperitoneal; conditions: in vivo
How it was run: (§1)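 Female CD-1 mice, single intraperitoneal dose of 25, 50 or 100 mg/kg; the 50 mg/kg BID group was dosed twice. Plasma levels were followed over time to derive tmax, Cmax, half-life, Vz, clearance and AUC. Time above MIC was taken against a 2000 ng/mL plasma threshold.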

[2] = Inhibition of Bacillus anthracis UDP-GlcNAc 2-epimerase using UDP-GlcNAc as substrate preincubated for 15 mins by UDP-ManNAc dehydrogenase-coupled assay
Mus musculus [3] = test: Apparent volume of distribution in CD1 mouse at 100 mg/kg, ip; assay type: ADME, organism-based; set-up: dose 100 mg/kg, route intraperitoneal; conditions: in vivo; how it was run: as §1
Mus musculus [4] = test: AUC in CD1 mouse at 25 mg/kg, ip; assay type: ADME, organism-based, Plasma; set-up: dose 25 mg/kg, route intraperitoneal; conditions: in vivo; how it was run: as §1
Mus musculus [5] = test: T>MIC in CD1 mouse at 100 mg/kg, ip; conditions: route intraperitoneal; how it was run: as §1
Mus musculus [6] = test: Apparent volume of distribution in CD1 mouse at 50 mg/kg, ip bid; assay type: ADME, organism-based; set-up: dose 50 mg/kg, route intraperitoneal; conditions: in vivo; how it was run: as §1
Mus musculus [7] = test: Cmax in CD1 mouse at 100 mg/kg, ip; assay type: ADME, organism-based; set-up: dose 100 mg/kg, route intraperitoneal; conditions: in vivo; how it was run: as §1
Bacillus atrophaeus = test: Antibacterial activity against Bacillus atrophaeus assessed as growth inhibition measured for 3 days by broth microdilution method; assay type: functional
How it was run: (§2)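 MIC by broth microdilution against a panel of Gram-positive and Gram-negative strains (ATCC-type numbers where given). Run in triplicate on three different days.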

Mus musculus [8] = test: Cmax in CD1 mouse at 50 mg/kg, ip bid; assay type: ADME, organism-based; set-up: dose 50 mg/kg, route intraperitoneal; conditions: in vivo; how it was run: as §1
Streptococcus agalactiae = test: Antibacterial activity against Streptococcus agalactiae 12386 assessed as growth inhibition measured for 3 days by broth microdilution method; assay type: functional; conditions: Streptococcus agalactiae, 12386, 72 h; how it was run: as §2
[9] = Clearance in CD1 mouse at 25 mg/kg, ip; assay type: ADME, organism-based; set-up: dose 25 mg/kg, route intraperitoneal; conditions: in vivo
How it was run: (§3)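 Female CD-1 mice received the test compound intraperitoneally, either as a single dose (25, 50 or 100 mg/kg) or as 50 mg/kg BID. Exposure was followed over time, and clearance was reported in mL/h/kg together with tmax, Cmax, half-life, VZ and AUC.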

Mus musculus [10] = test: Cmax in CD1 mouse at 50 mg/kg, ip; assay type: ADME, organism-based; set-up: dose 50 mg/kg, route intraperitoneal; conditions: in vivo; how it was run: as §1
Mus musculus [11] = test: Tmax in CD1 mouse at 50 mg/kg, ip bid; assay type: ADME, organism-based; set-up: dose 50 mg/kg, route intraperitoneal; conditions: in vivo; how it was run: as §1
Mus musculus [12] = test: T>MIC in CD1 mouse at 25 mg/kg, ip; conditions: route intraperitoneal; how it was run: as §1
Mus musculus [13] = test: Tmax in CD1 mouse at 50 mg/kg, ip; assay type: ADME, organism-based; set-up: dose 50 mg/kg, route intraperitoneal; conditions: in vivo; how it was run: as §1
Salmonella enterica = test: Antibacterial activity against Salmonella enterica assessed as growth inhibition measured for 3 days by broth microdilution method; assay type: functional; how it was run: as §2
Mus musculus [14] = test: Half life in CD1 mouse at 100 mg/kg, ip; assay type: ADME, organism-based; set-up: dose 100 mg/kg, route intraperitoneal; conditions: in vivo; how it was run: as §1
[15] = Chemical stability in aqueous solution assessed as compound isomerization/degradation at pH 10 after 3 days by HPLC/NMR analysis; assay type: physicochemical; conditions: buffer, pH 10, 72 h
Mus musculus [16] = test: Apparent volume of distribution in CD1 mouse at 50 mg/kg, ip; assay type: ADME, organism-based; set-up: dose 50 mg/kg, route intraperitoneal; conditions: in vivo; how it was run: as §1
Mus musculus [17] = test: T>MIC in CD1 mouse at 50 mg/kg, ip bid; conditions: route intraperitoneal; how it was run: as §1
Mus musculus [18] = test: Cmax in CD1 mouse at 25 mg/kg, ip; assay type: ADME, organism-based; set-up: dose 25 mg/kg, route intraperitoneal; conditions: in vivo; how it was run: as §1
Shigella sonnei = test: Antibacterial activity against Shigella sonnei assessed as growth inhibition measured for 3 days by broth microdilution method; assay type: functional; how it was run: as §2
Escherichia coli = test: Antibacterial activity against Escherichia coli assessed as growth inhibition measured for 3 days by broth microdilution method; assay type: functional; how it was run: as §2
[19] = Aqueous solubility of the compound; assay type: physicochemical; conditions: buffer
Serratia marcescens = test: Antibacterial activity against Serratia marcescens assessed as growth inhibition measured for 3 days by broth microdilution method; assay type: functional; how it was run: as §2
Mus musculus [20] = test: AUC in CD1 mouse at 100 mg/kg, ip; assay type: ADME, organism-based, Plasma; set-up: dose 100 mg/kg, route intraperitoneal; conditions: in vivo; how it was run: as §1
Mus musculus [21] = test: AUC in CD1 mouse at 50 mg/kg, ip bid; assay type: ADME, organism-based, Plasma; set-up: dose 50 mg/kg, route intraperitoneal; conditions: in vivo; how it was run: as §1
Proteus mirabilis = test: Antibacterial activity against Proteus mirabilis assessed as growth inhibition measured for 3 days by broth microdilution method; assay type: functional; how it was run: as §2
Candida albicans = test: Antifungal activity against Candida albicans assessed as growth inhibition measured for 3 days by broth microdilution method; assay type: functional; conditions: 72 h
Mus musculus [22] = test: Half life in CD1 mouse at 50 mg/kg, ip bid; assay type: ADME, organism-based; set-up: dose 50 mg/kg, route intraperitoneal; conditions: in vivo; how it was run: as §1
[23] = Clearance in CD1 mouse at 50 mg/kg, ip; assay type: ADME, organism-based; set-up: dose 50 mg/kg, route intraperitoneal; conditions: in vivo; how it was run: as §3
Pseudomonas aeruginosa = test: Antibacterial activity against Pseudomonas aeruginosa assessed as growth inhibition measured for 3 days by broth microdilution method; assay type: functional; how it was run: as §2
Mus musculus [24] = test: Tmax in CD1 mouse at 25 mg/kg, ip; assay type: ADME, organism-based; set-up: dose 25 mg/kg, route intraperitoneal; conditions: in vivo; how it was run: as §1
Enterococcus faecalis = test: Antibacterial activity against Enterococcus faecalis 19433 assessed as growth inhibition measured for 3 days by broth microdilution method; assay type: functional; how it was run: as §2
Mus musculus [25] = test: T>MIC in CD1 mouse at 50 mg/kg, ip; conditions: route intraperitoneal; how it was run: as §1
Mus musculus [26] = test: Half life in CD1 mouse at 50 mg/kg, ip; assay type: ADME, organism-based; set-up: dose 50 mg/kg, route intraperitoneal; conditions: in vivo; how it was run: as §1
Mus musculus [27] = test: Half life in CD1 mouse at 25 mg/kg, ip; assay type: ADME, organism-based; set-up: dose 25 mg/kg, route intraperitoneal; conditions: in vivo; how it was run: as §1
Mus musculus [28] = test: Tmax in CD1 mouse at 100 mg/kg, ip; assay type: ADME, organism-based; set-up: dose 100 mg/kg, route intraperitoneal; conditions: in vivo; how it was run: as §1
[29] = Clearance in CD1 mouse at 100 mg/kg, ip; assay type: ADME, organism-based; set-up: dose 100 mg/kg, route intraperitoneal; conditions: in vivo; how it was run: as §3
Acinetobacter baumannii = test: Antibacterial activity against Acinetobacter baumannii assessed as growth inhibition measured for 3 days by broth microdilution method; assay type: functional; how it was run: as §2
Enterococcus faecium = test: Antibacterial activity against Enterococcus faecium 6569 assessed as growth inhibition measured for 3 days by broth microdilution method; assay type: functional; how it was run: as §2
Mus musculus [30] = test: Toxicity in CD1 mouse assessed as mortality at < 100 mg/kg, ip; assay type: organism-based; set-up: dose 100 mg/kg, route intraperitoneal; conditions: in vivo
How it was run: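 Female CD-1 mice were given the compound intraperitoneally in the PK dose groups. Mortality and clinical observations were recorded.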

Mus musculus [31] = test: Apparent volume of distribution in CD1 mouse at 25 mg/kg, ip; assay type: ADME, organism-based; set-up: dose 25 mg/kg, route intraperitoneal; conditions: in vivo; how it was run: as §1
[32] = tested on: Staphylococcus epidermidis; test: Antibacterial activity against Staphylococcus epidermidis 13518 assessed as growth inhibition measured for 3 days by broth microdilution method; assay type: functional; conditions: Staphylococcus epidermidis, 13518, 72 h; how it was run: as §2
[33] = Clearance in CD1 mouse at 50 mg/kg, ip bid; assay type: ADME, organism-based; set-up: dose 50 mg/kg, route intraperitoneal; conditions: in vivo; how it was run: as §3

## O=C([O-])[C@H](Cc1ccccc1)N1C(=O)/C(=C\c2ccc(-c3ccc(Cl)c(Cl)c3)o2)NC1=S.[Na+]
Mus musculus [1]
  AUC: 480 µg·h/mL
[2]
  Ki: 82 µM
Mus musculus [3]
  Vz: 0.18 L/kg
Mus musculus [4]
  AUC: 170 µg·h/mL
Mus musculus [5]
  T>MIC: 19.4 h
Mus musculus [6]
  Vz: 0.24 L/kg
Mus musculus [7]
  Cmax: 490 µg/mL
Bacillus atrophaeus
  MIC: 7.8 µM
Mus musculus [8]
  Cmax: 320 µg/mL
Streptococcus agalactiae
  MIC: 3.9 µM
[9]
  CL/F: 2.33 mL/min/kg
Mus musculus [10]
  Cmax: 140 µg/mL
Mus musculus [11]
  Tmax: 3.08 h
Mus musculus [12]
  T>MIC: 10.6 h
Mus musculus [13]
  Tmax: 0.5 h
Salmonella enterica
  MIC: > 25 µM
Mus musculus [14]
  t1/2: 2.2 h
[15]
  Stability: Stable
Mus musculus [16]
  Vz: 0.34 L/kg
Mus musculus [17]
  T>MIC: 18.3 h
Mus musculus [18]
  Cmax: 68 µg/mL
Shigella sonnei
  MIC: > 25 µM
Escherichia coli
  MIC: > 25 µM
[19]
  solubility: soluble
Serratia marcescens
  MIC: > 25 µM
Mus musculus [20]
  AUC: 1800 µg·h/mL
Mus musculus [21]
  AUC: 1050 µg·h/mL
Proteus mirabilis
  MIC: > 25 µM
Candida albicans
  MIC: > 25 µM
Mus musculus [22]
  t1/2: 3.4 h
[23]
  CL/F: 1.67 mL/min/kg
Pseudomonas aeruginosa
  MIC: > 25 µM
Mus musculus [24]
  Tmax: 4.8 min
Enterococcus faecalis
  MIC: 15.6 µM
Mus musculus [25]
  T>MIC: 14.6 h
Mus musculus [26]
  t1/2: 2.3 h
Mus musculus [27]
  t1/2: 2.4 h
Mus musculus [28]
  Tmax: 4.8 min
[29]
  CL/F: 0.917 mL/min/kg
Acinetobacter baumannii
  MIC: > 25 µM
Enterococcus faecium
  MIC: 15.6 µM
Mus musculus [30]
  Activity: Non-toxic
Mus musculus [31]
  Vz: 0.5 L/kg
[32]
  MIC: 2 µM
[33]
  CL/F: 0.783 mL/min/kg
